According to the array DNA melting data of Ke et al. (doi:10.1101/2024.01.08.574731):

Columns and labels:
[1] = folding enthalpy; higher = less favourable; fluorescence melt of hairpins on a sequencing array, two-state fit; conditions: sodium 0.088 M
Procedure, shortened: (§1)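 Bootstrapped two-state fits yielded melting temperature and folding enthalpy for library hairpins. Cy3 fluorescence, with annealed Cy3 and quencher oligos, was imaged on a sequenced MiSeq flow cell in 50 mM Na-HEPES pH 8.0, 25 mM NaCl in 2.5 °C steps up to 60 °C, and normalised to pre-quench Cy3 and to control constructs. Four replicates were combined by inverse variance, and fitted temperatures were raised by 9.35 °C to match UV melts.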

[2] = melting temperature; fluorescence melt of hairpins on a sequencing array, two-state fit, raised by 9.35 °C to match UV melts; conditions: sodium 0.088 M
Procedure, shortened: as §1

Sequence | folding enthalpy [1] [kcal/mol] | Tm [2] [°C]
GTCGTCGGAAACGATGAC (((.(((....))).))) | -44.4 | 55.5
GTCGTCGGAAACGGTGAC (((..((....))..))) | -24 | 42.4
GTCGTGGGAAACTACGGC (.(((.(....).))).) | -25.6 | 44.7
GTCGTGTCGAAAGACGAC (((..(((....)))))) | -19.9 | 48.9
GTCGTTGGAAACAATGGC (.(.(((....))).).) | -24.8 | 35
GTCTAAGGAAACTCAGAC ((((.((....)).)))) | -11.5 | 26.6
GTCTACGAAAGTACTGAC ((((((....)))..))) | -10.8 | 28.9
GTCTACGAAAGTAGAC ((((((....)))))) | -36.8 | 66.8
GTCTAGTCGAAAGACGAC (((..(((....)))))) | -14.3 | 39.4
GTCTATCGAAAGATCGAC (((.(((....))).))) | -40.4 | 41.4
GTCTATCGAAAGATGAC (((.(((....)))))) | -27.1 | 42
GTCTATGGAAACACAGAC ((((.((....)).)))) | -21 | 31.6
GTCTCAACGAAAGTTGAC (((..(((....)))))) | -10.7 | 30.5
GTCTCAGAAATGAGAC ((((((....)))))) | -41.8 | 53.8
GTCTCAGGAAACCGAGAC (((((.(....).))))) | -30.8 | 45.7
GTCTCCCGAAAGGGGGAC (((.(((....))).))) | -32.4 | 65.9
GTCTCCGAAAGGAGTGAC ((((((....)))..))) | -11.2 | 36
GTCTCCGAAAGGATTGAC ((((((....)))..))) | -20 | 35.5
GTCTCGGCGAAAGCCGAC (((..(((....)))))) | -4.96 | 35.6
GTCTCGGGAAACCAAGAC ((((.((....)).)))) | -26.5 | 37.2
GTCTCGTCGAAAGACGAC (((..(((....)))))) | -7.57 | 37
GTCTCTCGAAAGAGTGAC (((.(((....))).))) | -32.6 | 49.7
GTCTCTGGAAACAGAGGC (.(((((....))))).) | -26.2 | 49.5

Sequence | folding enthalpy [1] [kcal/mol] | Tm [2] [°C]
GTCTGAGAAATCAGAC ((((((....)))))) | -37.5 | 52.4
GTCTGAGGAAACTCAAAC ((.((((....)))).)) | -11.3 | 24.5
GTCTGAGGAAACTCAGAC (((((((....))))))) | -45.5 | 63.8
GTCTGCACGAAAGTGGAC (((..(((....)))))) | -15 | 34.7
GTCTGCCGAAAGGCGAC (((.(((....)))))) | -18.1 | 54.9
GTCTGCCGAAAGGCTGAC (((.(((....))).))) | -30.5 | 62.1
GTCTGCGAAAGCACAGAC ((((((....)))..))) | -18.6 | 46.3
GTCTGCGAAAGCAGAGAC ((((((....)))..))) | -9.97 | 51.4
GTCTGCGAAAGCAGGGAC ((((((....)))..))) | -7.79 | 42.8
GTCTGCGAAAGCATCGAC ((((((....)))..))) | -14.8 | 33.6
GTCTGCGAAAGCATGAC ((((((....))).))) | -23.5 | 52.7
GTCTGCGAAAGCATGGAC ((((((....)))..))) | -15.7 | 40.7
GTCTGCGCGAAAGCGGAC (((..(((....)))))) | -13.3 | 45.2
GTCTGCGGAAACACAGAC (((((.(....).))))) | -44.1 | 46.7
GTCTGGCCGAAAGGCGAC (((..(((....)))))) | -15.7 | 43.9
GTCTGGGGAAACCTAGAC ((((.((....)).)))) | -29.7 | 47.6
GTCTGGGGAAACCTAGGC (.((.((....)).)).) | -19.8 | 34.8
GTCTGTACGAAAGTAGAC (((..(((....)))))) | -24.2 | 36.4
GTCTGTTCGAAAGAAGAC (((..(((....)))))) | -23 | 26.4
GTCTTAACGAAAGTTGAC (((..(((....)))))) | -15.8 | 31.9
GTCTTAGGAAACTAAGGC (.(((((....))))).) | -25.9 | 42.9
GTCTTAGGAAACTGAGAC ((((.((....)).)))) | -30.7 | 40.9
GTCTTCCGAAAGGACGAC (((.(((....))).))) | -40.7 | 48.6

Sequence | folding enthalpy [1] [kcal/mol] | Tm [2] [°C]
GTCTTCGAAAGAAAAGAC ((((((....)))..))) | -17.9 | 30.8
GTCTTCGAAAGAAGTGAC ((((((....)))..))) | -13.3 | 34
GTCTTCGGAAACGAAAAC ((.((((....)))).)) | -15.4 | 29.2
GTCTTCGGAAACGAGGAC (((.(((....))).))) | -39.1 | 49.7
GTCTTGACGAAAGTCGAC (((..(((....)))))) | -11 | 35.5
GTCTTGCGAAAGCAGAC (((.(((....)))))) | -22.8 | 52.1
GTCTTGCGAAAGCATGAC (((.(((....))).))) | -37.7 | 56.1
GTCTTGGGAAACCAAGGC (.(((((....))))).) | -24.4 | 51
GTCTTGGGAAACCGAGAC ((((.((....)).)))) | -33 | 49.9
GTCTTTCGAAAGAACGAC (((.(((....))).))) | -40.9 | 41
GTGAAAACGAAAGTTCAC (((..(((....)))))) | -21.7 | 38.4
GTGAAACCGAAAGGTCAC (((..(((....)))))) | -20.4 | 42
GTGAAATCGAAAGATCAC (((..(((....)))))) | -17 | 32.8
GTGAACCGAAAGGTCCAC (((.(((....))).))) | -24.6 | 49.8
GTGAACCGAAAGGTGCAC (((.(((....))).))) | -39.6 | 60.7
GTGAACGAAAGTTACCAC ((((((....)))..))) | -15.3 | 26
GTGAACGAAAGTTCAC ((((((....)))))) | -26 | 68.6
GTGAACGAAAGTTCCAC ((((((....))).))) | -15.9 | 39.9
GTGAACGAAAGTTGACAC ((((((....)))..))) | -18.6 | 34.8
GTGAACGAAAGTTTACAC ((((((....)))..))) | -18.6 | 39.6
GTGAACGAAAGTTTCAC ((((((....))).))) | -22 | 47.9
GTGAACGGAAACGTTTAC ((.((((....)))).)) | -29.6 | 46.9
GTGAACTCGAAAGAGCAC (((..(((....)))))) | -13.4 | 35.1

Sequence | folding enthalpy [1] [kcal/mol] | Tm [2] [°C]
GTGAAGGCGAAAGCCCAC (((..(((....)))))) | -15.6 | 46.7
GTGAAGGGAAACCTTCAC (((((((....))))))) | -46.1 | 60
GTGAAGGGAAACCTTTAC ((.((((....)))).)) | -25.3 | 39.6
GTGAAGGGAAACCTTTGC (..((((....))))..) | -20.1 | 31.7
GTGAATACGAAAGTACAC (((..(((....)))))) | -12.5 | 27.5
GTGAATGAAAATTCAC ((((((....)))))) | -29.8 | 52.3
GTGAATGGAAACATCCAC (((.(((....))).))) | -24.1 | 34.6
GTGACAGGAAACCGTCAC (((((.(....).))))) | -34.6 | 50.4
GTGACCGAAAGGTGACAC ((((((....)))..))) | -16 | 42.8
GTGACCGAAAGGTTCAC ((((((....))).))) | -29.5 | 53
GTGACCGGAAACGACCAC (((..((....))..))) | -21.2 | 30.4
GTGACCGGAAACGATCAC ((((.((....)).)))) | -39.6 | 46.6
GTGACCGGAAACGGCCAC (((.(((....))).))) | -39 | 54.2
GTGACCGGAAACGGTTAC ((.((((....)))).)) | -26.4 | 54.9
GTGACGCGAAAGCGCAC (((.(((....)))))) | -15 | 58.8
GTGACGGGAAACTGTCGC (.(((.(....).))).) | -28.2 | 45.8
GTGACTCGAAAGAGCAC (((.(((....)))))) | -26.2 | 48.1
GTGACTCGAAAGAGGCAC (((.(((....))).))) | -34.4 | 67.9
GTGACTGGAAACAGTCGC (.(((((....))))).) | -30.6 | 56.2
GTGAGAGGAAACTTTCAC ((((.((....)).)))) | -23.8 | 35.1
GTGAGCGAAAGCTAACAC ((((((....)))..))) | -15.4 | 44
GTGAGCGAAAGCTAGCAC ((((((....)))..))) | -11.4 | 40.4
